For assay [1], the target named is Potassium voltage-gated channel subfamily KQT member 2 (Mus musculus) (UniProt Q9Z351). In words: Increased outward current at -40 mV mediated by mouse KCNQ2 channel expressed in Xenopus laevis oocytes at 20 uM. The note with it: Oocyte. It counts as functional, cell-based. The gist of the method:
(§1)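 Mouse KCNQ2 (mKCNQ2) currents recorded from Xenopus oocytes by two-electrode voltage clamp. Holding potential -90 mV, with about 5 s steps in +10 mV increments up to +40 mV. Records digitized at 5 kHz. Each compound applied at a single concentration (1, 5 or 20 µM) in at least 3 oocytes. Value is the mean percent change in current relative to the drug-free control (100%).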

Assay [2] has the same target. In words: Increased outward current at -40 mV mediated by mouse KCNQ2 channel expressed in Xenopus laevis oocytes at 1 uM. It counts as functional, cell-based. As to conditions: Oocyte. A digest of the protocol: as §1
For assay [3] the target is unchanged. Briefly: Increased outward current at -40 mV mediated by mouse KCNQ2 channel expressed in Xenopus laevis oocytes at 20 uM; Insoluble. It counts as functional, cell-based. As to conditions: Oocyte. The gist of the method:
as §1

Assay [4] shares this target. In words: Increased outward current at -40 mV mediated by mouse KCNQ2 channel expressed in Xenopus laevis oocytes at 5 uM; Insoluble. It counts as functional, cell-based. As to conditions: Oocyte. The gist of the method:
as §1

Assay [5] shares this target. In words: Increased outward current at -40 mV mediated by mouse KCNQ2 channel expressed in Xenopus laevis oocytes at 100 nM. It counts as functional, cell-based. As to conditions: Oocyte.
Assay [6] has as its target Potassium voltage-gated channel subfamily KQT member 2 (Mus musculus, UniProt Q9Z351). In words: Increased outward current at -40 mV mediated by mouse KCNQ2 channel expressed in Xenopus laevis oocytes. The assay is classed as functional, cell-based, Oocyte.

In general, EC50 refers to the midpoint of the concentration-response curve. A lower EC50 goes with an effect from little substance.

Sequence of Potassium voltage-gated channel subfamily KQT member 2 (Mus musculus) (Q9Z351 whole entry): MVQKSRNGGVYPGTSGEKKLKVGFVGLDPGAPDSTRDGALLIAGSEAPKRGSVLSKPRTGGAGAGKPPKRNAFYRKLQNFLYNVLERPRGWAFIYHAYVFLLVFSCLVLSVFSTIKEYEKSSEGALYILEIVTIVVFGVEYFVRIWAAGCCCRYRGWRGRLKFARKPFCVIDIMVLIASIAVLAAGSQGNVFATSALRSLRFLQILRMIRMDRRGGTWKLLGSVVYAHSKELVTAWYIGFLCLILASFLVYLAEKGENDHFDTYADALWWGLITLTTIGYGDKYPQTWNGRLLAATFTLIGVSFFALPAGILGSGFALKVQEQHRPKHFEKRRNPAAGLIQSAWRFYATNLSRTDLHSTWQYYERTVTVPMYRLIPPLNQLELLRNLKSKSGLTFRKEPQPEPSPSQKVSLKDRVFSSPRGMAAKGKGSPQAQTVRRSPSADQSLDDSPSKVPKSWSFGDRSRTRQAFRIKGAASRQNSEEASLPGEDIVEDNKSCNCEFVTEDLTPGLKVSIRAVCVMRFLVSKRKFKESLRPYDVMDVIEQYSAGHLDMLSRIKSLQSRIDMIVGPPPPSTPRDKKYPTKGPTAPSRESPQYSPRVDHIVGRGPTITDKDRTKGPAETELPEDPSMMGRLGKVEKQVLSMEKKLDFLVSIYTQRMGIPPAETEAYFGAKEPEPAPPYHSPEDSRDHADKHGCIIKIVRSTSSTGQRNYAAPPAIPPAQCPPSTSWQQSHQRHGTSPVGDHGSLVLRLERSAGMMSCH
Sequence of Potassium voltage-gated channel subfamily KQT member 2 (Q9Z351 whole entry): as above

As to `Nc1c(O)nc2ccccc2c1Cc1ccccc1`, in assay [1], the Increase turned out to be 103%.
On the same count and under the same terms, as for `O=S(=O)(Nc1c(O)nc2cc(C(F)(F)F)ccc2c1Cc1ccccc1O)C(F)(F)F`, the figure is 277%.
On to `COc1ccccc1Cc1c(NS(=O)(=O)C(F)(F)F)c(O)nc2cc(C(F)(F)F)ccc12`, for which the Increase in assay [1] came to 254%.
As for `Nc1c(O)nc2cc(C(F)(F)F)ccc2c1Cc1cc(Cl)ccc1O`, the Increase in assay [2] is 89%; in assay [3], “Insoluble”; in assay [4], “Insoluble”.
Regarding `COc1ccc(Cl)cc1Cc1c(NS(=O)(=O)C(F)(F)F)c(O)nc2ccc(C(F)(F)F)cc12`, in assay [1], the Increase was 231%.
Turning to `O=S(=O)(Nc1c(O)nc2ccc(C(F)(F)F)cc2c1Cc1cc(Cl)ccc1O)C(F)(F)F`, the Increase stood at 143% in assay [5], 217% in assay [2] and 284% in assay [1].
As to `O=S(=O)(Nc1c(O)nc2cc(C(F)(F)F)ccc2c1Cc1cccc(Cl)c1)C(F)(F)F`, in assay [1], the Increase is 220%.
Take `O=S(=O)(Nc1c(O)nc2cc(C(F)(F)F)ccc2c1Cc1ccccc1)C(F)(F)F`: the Increase in assay [1] is 223%.
Molecule `CCOC(=O)Nc1ccc(NCc2ccc(F)cc2)cc1N` registered an Increase in assay [1] of 269%.
`O=c1[nH]c2ccc(C(F)(F)F)cc2c(Cc2cc(Cl)ccc2O)c1NS(=O)(=O)C(F)(F)F`: a half-maximal response in assay [6] (EC50) required 663 nM.
Consider `O=S(=O)(Nc1c(O)nc2cc(C(F)(F)F)ccc2c1Cc1cc(Cl)ccc1O)C(F)(F)F`, for which the Increase in assay [2] came to 190%; in assay [1], 271%.
In turn, `O=S(=O)(Nc1c(O)nc2ccccc2c1Cc1ccccc1)C(F)(F)F` had an Increase in assay [1] of 131%.
Same read-out and setting: to `Nc1c(O)nc2ccc(C(F)(F)F)cc2c1Cc1cc(Cl)ccc1O` belongs 122%.
